Assay outcomes as filed in PubChem.
Compounds with a hit are over-represented: about 4.6% of the library has one in this group of screens.
GPR7 antag = antagonists of human GPR7 (neuropeptides B/W receptor 1). P48145. GPR7-expressing cells, fluorescence antagonist assay. inhibition, % at 4.4 µM. 290,000 compounds, 1.1% hits; in the data active = inhibition above about 16%, passing the limit was not always enough;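 also: cells stimulated with the agonist NPW; 0% = agonist with vehicle and 100% = vehicle without agonist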
Target sequence (P48145 whole entry, looked up): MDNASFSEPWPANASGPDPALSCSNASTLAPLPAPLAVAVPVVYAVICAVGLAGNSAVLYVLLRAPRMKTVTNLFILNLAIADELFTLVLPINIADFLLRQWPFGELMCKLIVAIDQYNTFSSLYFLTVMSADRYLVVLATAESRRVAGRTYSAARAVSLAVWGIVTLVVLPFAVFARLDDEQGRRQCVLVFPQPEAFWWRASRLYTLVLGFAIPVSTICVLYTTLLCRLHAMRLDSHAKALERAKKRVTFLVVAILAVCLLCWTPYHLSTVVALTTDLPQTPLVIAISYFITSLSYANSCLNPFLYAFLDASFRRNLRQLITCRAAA
CHO parental Ca = counter-screen for OX1R antagonists: effect in parental CHO cells | parental CHO-K1, ATP-induced calcium, Fluo-8 fluorescence | 330,000 compounds, 0.63% hits | inhibition, % at 5.6 µM;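 active = inhibition above that plate's mean sample inhibition plus 3 SD, cut at about 26% in these data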;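 also: 0% = ATP-challenged DMSO wells and 100% = DMSO wells without ATP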
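Test system: untransfected parental CHO cell line; also added: ATP stimulus; dosing: 5.6 µM, single dose; signal: calcium-sensitive Fluo-8 fluorescence; measure: percent inhibition of ATP-evoked calcium rise, normalized to controls; benchmarks: low control ATP plus DMSO, high control DMSO only; replication: one well per compound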
OX1R antag-1 = blocks the human orexin 1 receptor | O43613 | OX1R-expressing cells, FRET antagonist read-out | inhibition, % at 6.6 µM | 330,000 compounds, 1.8% hits; in the data active = inhibition mostly above about 38%, no sharp cut-off; inactive = mostly below about 40%;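 also: 0% = agonist challenge alone and 100% = reference antagonist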
OX1R antag-2 = blocks the human orexin 1 receptor. inhibition, % at 5 µM. CHO/OX1R cells, Fluo-8 calcium fluorescence, orexin A. 330,000 compounds, 0.43% hits;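 active = inhibition above its plate's threshold, mean inhibition of all tested compounds on the plate plus 3 SD, cut at about 37% in these data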;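 also: 0% = orexin A challenge wells and 100% = SB-334867-A antagonist wells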
TAAR1 antagonist = human TAAR1 antagonism; Q96RJ0; CHO RD-HGA16 TAAR1, Fluo-8 calcium fluorescence, antagonist; AID 624466; inhibition, % at 3 µM; 360,000 compounds, 1.5% hits;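 active = inhibition above a per-plate cutoff, the mean inhibition of test compounds on that plate plus 3 SD, cut at about 49% in these data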;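 also: 0% = DMSO plus EC80 beta-PEA response and 100% = DMSO alone without agonist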
Target sequence (Q96RJ0 whole entry, looked up): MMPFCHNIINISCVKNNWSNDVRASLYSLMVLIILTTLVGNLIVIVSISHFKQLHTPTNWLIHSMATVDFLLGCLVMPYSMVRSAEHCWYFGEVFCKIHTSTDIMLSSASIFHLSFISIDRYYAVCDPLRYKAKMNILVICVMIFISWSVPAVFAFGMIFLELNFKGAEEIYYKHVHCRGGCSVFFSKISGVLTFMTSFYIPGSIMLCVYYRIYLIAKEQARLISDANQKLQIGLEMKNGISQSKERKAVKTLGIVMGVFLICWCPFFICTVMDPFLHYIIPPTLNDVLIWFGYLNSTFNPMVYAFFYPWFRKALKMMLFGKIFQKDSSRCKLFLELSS
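Assay system: RD-HGA16 CHO cells with stable hTAAR1 and Gα16 / Reagent: EC80 β-phenethylamine stimulus / Doses: 3 µM, single point / Timing: dye loading 75 min at 37 °C, then 30 min room temperature / Measured by: Fluo-8 intracellular calcium dye fluorescence, real-time kinetic reads / Controls: vehicle wells and EC80 agonist wells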
TAAR1 ag = human TAAR1 agonism; Q96RJ0; CHO RD-HGA16 TAAR1, Fluo-8 calcium fluorescence; vehicle wells 0%, saturating PEA agonist 100%; activation, % at 3 µM; 360,000 compounds, 0.99% hits; AID 624467;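 active = activation above the mean activation of all test compounds in the run plus 3 SD, cut at about 38% in these data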
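Test system: RD-HGA16 (CHO) cells co-expressing Gα16 and hTAAR1 | Doses: Single dose, 3 µM | Schedule: 17-24 h seeding, 75 min 37 °C dye, 30 min RT | Evaluation: % activation from peak over basal fluorescence ratio, DMSO-to-PEA scaled | Technique: Kinetic Fluo-8 calcium fluorescence | Benchmarks: Low control DMSO, high control PEA (EC100)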
* marks the source's active call; other numbers are inactive results; / = no result given.

SMILES	GPR7 antag	CHO parental Ca	OX1R antag-1	OX1R antag-2	TAAR1 antagonist	TAAR1 ag
COc1ccc2[nH]c3c(N4CCC(O)(c5cccc(C(F)(F)F)c5)CC4)ncnc3c2c1	-1	-6	13	-14	51*	14
Cc1ccc(-n2c(=O)cc(N3CCC(C)CC3)[nH]c2=O)cc1	-10	-16	-2	-1	-12	4
CC(C)(C)n1nc2c(c1NC(=O)c1ccccc1)CS(=O)(=O)C2	1	-7	16	-4	-12	1
C[C@@H](C(=O)NCc1ccccn1)[C@H]1C[C@]1(C)[C@H](NC(=O)OCc1ccccc1)c1ccccc1	2	-25	21	-22	49*	16
COc1ccc(NC(C)=O)cc1S(=O)(=O)N1CCN(Cc2cccs2)CC1	/	-5	1	-9	-6	6
COC(=O)C1OC(OC2CC[C@]3(C)C(CC[C@@]4(C)[C@@H]3CC=C3[C@@H]5CC(C)(C)CC[C@]5(C(=O)OC5OC(CO)C(O)C(O)C5O)CC[C@]34C)C2(C)C)C(O)C(O)C1O[C@H]1OCC(O)C(O)C1O (stereo partly specified)	/	-5	-3	16	/	/
Cc1ccc(C(O)(c2ccccc2)c2ccccc2C(C)N(C)C)c(C)c1 (stereo unspecified)	17	-22	2	-27	-9	41*
Cn1cccc1/C=N/NC(=O)c1sc2ccccc2c1Cl	-13	-25	74*	5	-8	2
Cc1c(NC(=S)NC(=O)C(c2ccccc2)c2ccccc2)cccc1C(=O)O	-4	-3	-2	6	7	4
Cc1ccccc1Nc1nc(N)nc(CSc2nc3ccccc3c(=O)n2C)n1	0	-16	2	-28	59*	13
CCC(=O)NC(NC(=S)Nc1c(C)n(C)n(-c2ccccc2)c1=O)C(Cl)(Cl)Cl (stereo unspecified)	-4	-6	1	-10	-6	0
CC[N+]1(C)CCC(O)(/C=C/c2ccccc2)C(C(=O)/C=C/c2ccccc2)C1 (stereo unspecified)	/	/	/	/	7	5
COc1cccc(-n2c(=O)[nH]cc(C(=O)Nc3ccc4c(c3)OCCO4)c2=O)c1	-7	-14	3	-24	5	2
CCc1ccc2[nH]c3nc(N/N=C/c4ccc(O)cc4O)nnc3c2c1	-18	-13	74*	-2	17	3
COc1ccc(-c2nc(N3CCCCCC3)sc2C(=O)c2ccccc2)cc1	-6	36*	39	56*	80*	42*
O=C(COC(=O)c1ccc2ncsc2c1)Nc1ccc(OC(F)(F)F)cc1	/	25	-5	37*	-3	2
CN(Cc1ccccc1)S(=O)(=O)c1cccc2nsnc12	12	-11	39	-20	16	5
CCN(C(=O)Cn1cnc2cc([N+](=O)[O-])ccc2c1=O)C1CCS(=O)(=O)C1 (stereo unspecified)	-14	-3	63*	-14	4	1
O=C(Nc1cccc(NC(=O)c2nccc3ccccc23)c1)c1ccco1	/	-1	54*	-26	28	21
O=C(CSc1cccc2cccnc12)Nc1ccc(S(=O)(=O)N2CCOCC2)cc1	-10	38*	16	17	-7	2
CN1C(=O)c2ccc(C(=O)Nc3ccccc3O)cc2C1=O	-8	-1	41*	-7	12	1
CC(=O)c1ccc(NC(=O)c2cc(CC(C)C)on2)cc1	-9	36*	2	-7	-12	-1
O=C(Nc1cccc(C(F)(F)F)c1)c1csc(-c2ccncc2)n1	2	-23	26	-53	16	-1
CN1CCN(C(=O)Nc2ccccc2CC[N+](=O)[O-])CC1	-5	-10	21	-9	6	8
CC(=O)Cc1nsc(NC(=O)c2ccc(-c3ccc(F)cc3)o2)n1	8	-19	61*	8	-24	3
SMILES	GPR7 antag	CHO parental Ca	OX1R antag-1	OX1R antag-2	TAAR1 antagonist	TAAR1 ag
CCCCCCCCCC[n+]1cccc2c3ccccc3ccc21	70*	/	/	/	3	11
CC(=O)c1ccc(OC(=O)CCc2ccccc2)cc1	-17	-3	10	-6	7	4
COc1ccccc1C1=CC(=O)C[C@H](c2ccc(Cl)cc2)C1	/	-20	-1	-13	50*	15
CC(=O)c1ccc(OCC(=O)Nc2ccccc2N2CCCC2)cc1	-2	-13	18	-23	-30	-2
COc1cccc(-c2cnc3c(NC(C)=O)cc(-c4cccc(NS(C)(=O)=O)c4)cn23)c1	/	/	/	/	50*	7
CC1CC(C)CN(S(=O)(=O)c2ccc3c(c2)C(C)(C)C(=O)N3C)C1 (stereo unspecified)	6	-11	30	-11	-4	4
COc1ccc(C(=O)Nc2ccc(C3CC3(Cl)Cl)cc2)cc1 (stereo unspecified)	-8	37*	39	10	-10	4
CCn1c(-c2ccccc2)c[nH]c1=S	2	-8	16	-19	-18	-2
O=C(O)CSCc1cnn(-c2ccccc2)c1-n1cccc1	-6	-2	8	-3	-14	3
CN(CC(=O)Nc1ccccc1Br)C(=O)CN1CCN(Cc2cccc(Cl)c2)CC1	/	-15	8	-21	-2	2
Cc1ccc(NC(=S)N2C3CCCC2CC(NC(=O)C2CC2)C3)cc1C (stereo unspecified)	-12	-9	18	-18	-16	-1
CCC(c1nnnn1Cc1ccc(F)cc1)N(CCCO)Cc1cc2cc3c(cc2[nH]c1=O)OCO3 (stereo unspecified)	-4	-17	14	-24	4	2
Cc1ccc(-n2c(N)c(C(=O)Nc3c(C)n(C)n(-c4ccccc4)c3=O)c3nc4ccccc4nc32)cc1C	20	38*	16	37	/	/
O=C(O)c1cnc(-c2ccccc2)nc1Sc1ccccc1Cl	-5	0	56*	-22	-24	-1
COc1ccc(OC)c(-n2c(SCC(=O)N3CCc4ccccc43)nc3c(c2=O)SCC3)c1	-2	-12	39*	-18	/	/
COCCCNC(=O)CN1C(=O)c2cccc3cccc1c23	-12	8	15	2	-13	0
O=C(Nc1ccc(S(=O)(=O)N2CCCC2)cc1)c1ccc([N+](=O)[O-])o1	/	-4	34*	-6	/	/
O=C(NCc1ccccc1)c1ccc(Br)o1	11	-7	-3	-5	-2	15
CCOC(=O)c1sc(NC(=O)CCN2C(=O)C3CCCCC3C2=O)cc1C (stereo unspecified)	/	-26	9	-30	49*	6
COc1ccc(-n2c(=S)[nH]c3cc(C(=O)Nc4cc(C(N)=O)ccc4OC)ccc3c2=O)c(OC)c1	-11	-9	4	0	3	12
Cc1ccc(NC(=O)OC(C)CNC(=O)Oc2cccc(C)c2)cc1 (stereo unspecified)	-18	-21	8	-13	-5	7
Cc1ccc(N(CCCCN2C(=O)c3ccccc3C2=O)C(=O)c2cccs2)cc1	-10	-17	10	-24	49*	8
